# ChEMBL document CHEMBL1153955, “Indolylarylsulfones bearing natural and unnatural amino acids. Discovery of potent inhibitors of HIV-1 non-nucleoside wild type and resistant mutant strains reverse transcriptase and coxsackie B4 virus” (J Med Chem, 2009)
# How the values were obtained:
# [1] = tested on: Respiratory syncytial virus; assay: Antiviral activity against RSV Long in human HeLa cells assessed as protection against virus-induced cytopathicity; assay type: functional, organism-based
# In short: (§1)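 Confluent cell monolayers inoculated with 100 CCID₅₀ virus. After 1-2 h adsorption, residual virus removed and cultures incubated with varying compound concentrations. Cytopathicity scored once it reached completion in untreated infected controls. EC₅₀ = dose reducing virus-induced cytopathogenicity by 50%.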
# [2] = tested on: Vesicular stomatitis virus; assay: Antiviral activity against VSV in human HeLa cells assessed as protection against virus-induced cytopathicity; assay type: functional, organism-based
# [3] = tested on: Human immunodeficiency virus 1; assay: Antiviral activity against HIV1 3B in human CEM cells assessed as protection against virus-induced cytopathicity after 4 days; assay type: functional, organism-based; conditions: Human immunodeficiency virus 1, 3B, CCRF-CEM, 96 h
# In short: (§2)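 CEM cells (~3 × 10⁵ cells/mL) infected with ~100 CCID₅₀ per mL of HIV-1 (IIIB) or HIV-2 (ROD), then seeded into wells containing compound dilutions. After 4 days at 37 °C, syncytium (giant cell) formation was examined microscopically. EC₅₀ = concentration protecting CEM cells from HIV cytopathicity by 50%.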
# [4] = tested on: Human immunodeficiency virus 2; assay: Antiviral activity against HIV2 ROD in human CEM cells assessed as protection against virus-induced cytopathicity after 4 days; assay type: functional, organism-based; conditions: Human immunodeficiency virus 2, ROD, CCRF-CEM, 96 h; in short: as §2
# [5] = tested on: L1210; assay: Antiproliferative activity against mouse L1210 cells after 2 days; assay type: cell-based; conditions: L1210, 48 h
# In short: (§3)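 Cells seeded at 5 × 10⁴ to 7.5 × 10⁴ cells/200 µL with or without serial compound dilutions; incubated at 37 °C for 2 days (L1210) or 3 days (Molt4/C8, CEM). Cell numbers counted with a Coulter counter. CC₅₀ = concentration reducing proliferation by 50% versus untreated controls, read from plots of cell number (% of control) against concentration. Means of at least two independent experiments.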
# [6] = Antiproliferative activity against human Molt4/C8 cells after 3 days; assay type: cell-based; conditions: MOLT-4, 72 h; in short: as §3
# [7] = tested on: CCRF-CEM; assay: Antiproliferative activity against human CEM cells after 3 days; assay type: cell-based; conditions: 72 h; in short: as §3
# [8] = biological target: Human immunodeficiency virus type 1 reverse transcriptase (Human immunodeficiency virus 1, UniProt Q72547); assay: Inhibition of HIV1 reverse transcriptase p66/p51
# [9] = biological target: Human immunodeficiency virus type 1 reverse transcriptase (Human immunodeficiency virus 1, UniProt Q72547, L100I); assay: Inhibition of HIV1 reverse transcriptase p66/p51 L100I mutant
# In short: (§4)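 Substrate was 0.5 µg poly(rA)/oligo(dT) 10:1 (0.3 µM 3′-OH ends) with 10 µM [³H]dTTP, at 37 °C. Acid-precipitable radioactivity was counted on GF/C filters after TCA washes.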
# [10] = biological target: Human immunodeficiency virus type 1 reverse transcriptase (Human immunodeficiency virus 1, UniProt Q72547, K103N); assay: Inhibition of HIV1 reverse transcriptase p66/p51 K103N mutant; in short: as §4
# [11] = biological target: Human immunodeficiency virus type 1 reverse transcriptase (Human immunodeficiency virus 1, UniProt Q72547, Y181I); assay: Inhibition of HIV1 reverse transcriptase p66/p51 Y181I mutant; in short: as §4
# [12] = Cytotoxicity against human HeLa cells assessed as drug level causing microscopically detectable alteration of normal cell morphology after 3 days; assay type: cell-based
# In short: (§5)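 Serial compound dilutions added to confluent HeLa or Vero monolayers. MCC = minimum concentration causing microscopically detectable alteration of cell morphology after 3 days of incubation.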
# [13] = Cytotoxicity against african green monkey Vero cells assessed as drug level causing microscopically detectable alteration of normal cell morphology after 3 days; assay type: cell-based; conditions: chlorocebus sabaeus; in short: as §5
# [14] = tested on: Coxsackievirus B4; assay: Antiviral activity against Coxsackievirus B4 in human HeLa cells assessed as protection against virus-induced cytopathicity; assay type: functional, organism-based; conditions: Enterovirus B; in short: as §1
# [15] = tested on: Coxsackievirus B4; assay: Antiviral activity against Coxsackievirus B4 in african green monkey Vero cells assessed as protection against virus-induced cytopathicity; assay type: functional, organism-based; conditions: Enterovirus B; in short: as §1
# [16] = tested on: Human respirovirus 3; assay: Antiviral activity against Parainfluenza virus type 3 in african green monkey Vero cells assessed as protection against virus-induced cytopathicity; assay type: functional, organism-based; conditions: Human respirovirus 3, Vero; in short: as §1
# [17] = tested on: Mammalian orthoreovirus 1; assay: Antiviral activity against Reovirus 1 in african green monkey Vero cells assessed as protection against virus-induced cytopathicity; assay type: functional, organism-based; conditions: Mammalian orthoreovirus 1, Vero; in short: as §1
# [18] = tested on: Sindbis virus; assay: Antiviral activity against Sindbis virus in african green monkey Vero cells assessed as protection against virus-induced cytopathicity; assay type: functional, organism-based; in short: as §1
# [19] = tested on: Punta Toro virus; assay: Antiviral activity against Punta Toro virus in african green monkey Vero cells assessed as protection against virus-induced cytopathicity; assay type: functional, organism-based; in short: as §1
# [20] = Cytotoxicity against human HEL cells assessed as drug level causing microscopically detectable alteration of normal cell morphology after 3 days; assay type: cell-based
# [21] = tested on: Human alphaherpesvirus 1; assay: Antiviral activity against HSV1 KOS in human HEL cells assessed as protection against virus-induced cytopathicity; assay type: functional, organism-based; conditions: Human alphaherpesvirus 1, KOS
# [22] = tested on: Human alphaherpesvirus 2; assay: Antiviral activity against HSV2 G in human HEL cells assessed as protection against virus-induced cytopathicity; assay type: functional, organism-based; conditions: Human alphaherpesvirus 2, strain G; in short: as §1
# [23] = tested on: Vaccinia virus; assay: Antiviral activity against Vaccinia virus Lederle in human HEL cells assessed as protection against virus-induced cytopathicity; assay type: functional, organism-based; conditions: Orthopoxvirus vaccinia
# [24] = tested on: Vesicular stomatitis virus; assay: Antiviral activity against VSV in human HEL cells assessed as protection against virus-induced cytopathicity; assay type: functional, organism-based
# [25] = tested on: Human alphaherpesvirus 1; assay: Antiviral activity against thymidine kinase deficient and acyclovir resistant HSV1 KOS in human HEL cells assessed as protection against virus-induced cytopathicity; assay type: functional, organism-based; conditions: Human alphaherpesvirus 1, KOS
# [26] = Cytotoxicity against MDCK cells assessed as drug level causing microscopically detectable alteration of normal cell morphology; assay type: cell-based, Canis lupus familiaris; conditions: dog
# [27] = Cytotoxicity against MDCK cells by MTS assay; assay type: cell-based, Canis lupus familiaris; conditions: dog
# [28] = tested on: Influenza A virus; assay: Antiviral activity against influenza H1N1 virus in MDCK cells assessed as reduction of virus-induced cytopathicity by visual cytopathic effect scoring method; assay type: functional, organism-based
# [29] = tested on: Influenza A virus; assay: Antiviral activity against influenza H1N1 virus in MDCK cells assessed as reduction of virus-induced cytopathicity by MTS method; assay type: functional, organism-based; conditions: Influenza A virus, H1N1, MDCK
# [30] = tested on: Influenza A virus H3N2; assay: Antiviral activity against influenza H3N2 virus in MDCK cells assessed as reduction of virus-induced cytopathicity by visual cytopathic effect scoring method; assay type: functional, organism-based
# [31] = tested on: Influenza A virus H3N2; assay: Antiviral activity against influenza H3N2 virus in MDCK cells assessed as reduction of virus-induced cytopathicity by MTS method; assay type: functional, organism-based
# [32] = tested on: Influenza B virus; assay: Antiviral activity against influenza B virus in MDCK cells assessed as reduction of virus-induced cytopathicity by visual cytopathic effect scoring method; assay type: functional, organism-based
# [33] = tested on: Influenza B virus; assay: Antiviral activity against influenza B virus in MDCK cells assessed as reduction of virus-induced cytopathicity by MTS method; assay type: functional, organism-based
# [34] = Cytotoxicity against feline CRFK cells by MTS assay; assay type: cell-based, Felis catus; conditions: cat
# [35] = tested on: Feline coronavirus; assay: Antiviral activity against Feline coronavirus in feline […] cells assessed as inhibition of virus-induced cytopathicity; assay type: functional, organism-based; conditions: Alphacoronavirus 1
# [36] = tested on: Felid alphaherpesvirus 1; assay: Antiviral activity against Feline herpesvirus in feline […] cells assessed as inhibition of virus-induced cytopathicity; assay type: functional, organism-based
SMILES,EC50 [1] [µM],EC50 [2] [µM],EC50 [3] [µM],EC50 [4] [µM],IC50 [5] [µM],IC50 [6] [µM],IC50 [7] [µM],MCC at 72 h [12] [µM],MCC at 72 h [13] [µM],EC50 [14] [µM],EC50 [15] [µM],EC50 [16] [µM],EC50 [17] [µM],EC50 [18] [µM],EC50 [19] [µM],MCC at 72 h [20] [µM],EC50 [21] [µM],EC50 [22] [µM],EC50 [23] [µM],EC50 [24] [µM],other results
Cc1cc(C)cc(S(=O)(=O)c2c(C(=O)NC(C)CS(N)(=O)=O)[nH]c3ccc(Br)cc23)c1 (stereo not drawn),≥ 4,> 4,0.0023,> 10,11,9.3,12,20,≥ 20,3,16,> 20,> 20,> 20,> 20,20,> 4,> 4,> 4,> 4,IC50 ([8]; read-out: IC50): 0.003 µM; IC50 ([9]; read-out: IC50): 0.125 µM; IC50 ([10]; read-out: IC50): 1.33 µM; IC50 ([11]; read-out: IC50): 8.55 µM; EC50 [25]: > 4 µM; MCC [26]: 4 µM; CC50 [27]: 1.9 µM; EC50 [28]: > 800 µM; EC50 [29]: > 800 µM; EC50 [30]: > 800 µM; EC50 [31]: > 800 µM; EC50 [32]: > 800 µM; EC50 [33]: > 800 µM; CC50 [34]: 53 µM; EC50 [35]: > 20 µM; EC50 [36]: > 20 µM
Cc1cc(C)cc(S(=O)(=O)c2c(C(=O)NCCS(N)(=O)=O)[nH]c3ccc(Cl)c(F)c23)c1,20,> 20,0.0023,> 10,42,36,31,100,100,7,> 20,> 20,> 20,> 20,> 20,100,> 20,> 20,> 20,> 20,IC50 [8]: ND(Insoluble); IC50 [9]: ND(Insoluble); IC50 [10]: ND(Insoluble); IC50 [11]: ND(Insoluble); EC50 [25]: > 20 µM; MCC [26]: 20 µM; CC50 [27]: 7.4 µM; EC50 [28]: > 4 µM; EC50 [29]: > 4 µM; EC50 [30]: > 4 µM; EC50 [31]: > 4 µM; EC50 [32]: > 4 µM; EC50 [33]: > 4 µM; CC50 [34]: 34.6 µM; EC50 [35]: > 20 µM; EC50 [36]: > 20 µM
Cc1cc(C)cc(S(=O)(=O)c2c(C(=O)NC(C)C(N)=O)[nH]c3ccc([N+](=O)[O-])cc23)c1 (stereo not drawn),> 100,> 100,0.0038,> 10,96,44,66,> 100,> 100,≥ 20,> 100,> 100,> 100,> 100,> 100,100,> 20,> 20,> 20,> 20,IC50 ([8]; read-out: IC50): 0.022 µM; IC50 ([9]; read-out: IC50): 0.209 µM; IC50 ([10]; read-out: IC50): 0.362 µM; IC50 ([11]; read-out: IC50): 4.21 µM; EC50 [25]: > 20 µM; MCC [26]: 100 µM; CC50 [27]: 95.9 µM; EC50 [28]: > 20 µM; EC50 [29]: > 20 µM; EC50 [30]: > 20 µM; EC50 [31]: > 20 µM; EC50 [32]: > 20 µM; EC50 [33]: > 20 µM; CC50 [34]: 82.1 µM; EC50 [35]: > 20 µM; EC50 [36]: > 20 µM
